From ChEMBL document CHEMBL3046158, “Design, synthesis, and fungicidal activity of macrolactones and macrolactams with a sulfonamide side chain” (J Agric Food Chem, 2008)
≈ marks a conversion by molar mass, not a printed value.

Tested on: Rhizoctonia solani
Test: Fungicidal activity against Rhizoctonia solani assessed as inhibition of mycelium growth by mycelium growth rate test
Assay type: functional, organism-based
Outline: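 Mycelial growth rate test on Rhizoctonia solani. Inhibition rates measured at 100, 50, 25, 12.5 and 6.25 µg/mL.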

COC(=O)c1ccccc1S(=O)(=O)NC1CCCCCCCCCCC(=O)OC(C)CC1 (configuration not stated)
EC50: 53.4 mg/L (≈ 114 µM)

O=C1CCCCCCCCCCCN1CCNS(=O)(=O)c1cccc([N+](=O)[O-])c1
EC50: 10.7 mg/L (≈ 25.1 µM)

O=C1CCCCCCCCCCC(NS(=O)(=O)c2ccc(Cl)cc2)CCCO1 (configuration not stated)
EC50: 3.3 mg/L (≈ 7.67 µM)

Cc1ccc(S(=O)(=O)NCCN2CCCCCCCCCCCC2=O)cc1
EC50: 8.8 mg/L (≈ 22.3 µM)

CC1CCC(NS(=O)(=O)c2ccccc2Cl)CCCCCCCCCCC(=O)O1 (configuration not stated)
EC50: 37.9 mg/L (≈ 85.4 µM)

CC1CCC(NS(=O)(=O)c2cccc([N+](=O)[O-])c2)CCCCCCCCCCC(=O)O1 (configuration not stated)
EC50: 86 mg/L (≈ 189 µM)

Cc1ccc(S(=O)(=O)NC2CCCCCCCCCCC(=O)OCCC2)cc1 (configuration not stated)
EC50: 3.7 mg/L (≈ 9.03 µM)

O=C1CCCCCCCCCCCN1CCNS(=O)(=O)c1cc(Cl)ccc1Cl
EC50: 5.3 mg/L (≈ 11.8 µM)

CC1CCC(NS(=O)(=O)c2ccc(F)cc2)CCCCCCCCCCC(=O)O1 (configuration not stated)
EC50: 25.1 mg/L (≈ 58.7 µM)

COC(=O)Nc1nc2ccccc2[nH]1 [CARBENDAZIM]
EC50: 1.5 mg/L (≈ 7.85 µM)

Cc1ccc(S(=O)(=O)NC2CCCCCCCCCCC(=O)NCCC2)cc1 (configuration not stated)
EC50: 13.4 mg/L (≈ 32.8 µM)

O=C1CCCCCCCCCCC(NS(=O)(=O)c2ccccc2)CCCN1 (configuration not stated)
EC50: 55.3 mg/L (≈ 140 µM)

CS(=O)(=O)NC1CCCCCCCCCCC(=O)OCCC1 (configuration not stated)
EC50: 12.2 mg/L (≈ 36.6 µM)

O=C1CCCCCCCCCCC(NS(=O)(=O)Cc2ccccc2)CCCN1 (configuration not stated)
EC50: 8.1 mg/L (≈ 19.8 µM)

COC(=O)c1ccccc1S(=O)(=O)NC1CCCCCCCCCCC(=O)NCCC1 (configuration not stated)
EC50: 12.8 mg/L (≈ 28.3 µM)

O=C1CCCCCCCCCCC(NS(=O)(=O)c2cc(Cl)ccc2Cl)CCCN1 (configuration not stated)
EC50: 30.4 mg/L (≈ 65.6 µM)

CC1CCC(NS(=O)(=O)c2ccccc2)CCCCCCCCCCC(=O)O1 (configuration not stated)
EC50: 51.3 mg/L (≈ 125 µM)

O=C1CCCCCCCCCCC(NS(=O)(=O)c2ccc(F)cc2)CCCN1 (configuration not stated)
EC50: 36.7 mg/L (≈ 89 µM)

O=C1CCCCCCCCCCC(NS(=O)(=O)c2ccccc2[N+](=O)[O-])CCCN1 (configuration not stated)
EC50: 21.5 mg/L (≈ 48.9 µM)

O=C1CCCCCCCCCCC(NS(=O)(=O)c2ccc(F)cc2)CCCO1 (configuration not stated)
EC50: 4.5 mg/L (≈ 10.9 µM)

O=C1CCCCCCCCCCC(NS(=O)(=O)c2cccc([N+](=O)[O-])c2)CCCO1 (configuration not stated)
EC50: 18.7 mg/L (≈ 42.4 µM)

O=C1CCCCCCCCCCC(NS(=O)(=O)Cc2ccccc2)CCCO1 (configuration not stated)
EC50: 52.4 mg/L (≈ 128 µM)

O=C1CCCCCCCCCCCN1CCNS(=O)(=O)c1ccccc1
EC50: 11.6 mg/L (≈ 30.5 µM)

Cc1ccc(S(=O)(=O)NC2CCCCCCCCCCC(=O)OC(C)CC2)cc1 (configuration not stated)
EC50: 57 mg/L (≈ 135 µM)

O=C1CCCCCCCCCCC(NS(=O)(=O)c2ccc(Cl)cc2)CCCN1 (configuration not stated)
EC50: 19.6 mg/L (≈ 45.7 µM)

O=C1CCCCCCCCCCC(NS(=O)(=O)c2cccs2)CCCO1 (configuration not stated)
EC50: 5.1 mg/L (≈ 12.7 µM)

CC1CCC(NS(=O)(=O)c2ccc(Cl)cc2)CCCCCCCCCCC(=O)O1 (configuration not stated)
EC50: 69.6 mg/L (≈ 157 µM)

CC1CCC(NS(=O)(=O)c2cc(Cl)ccc2Cl)CCCCCCCCCCC(=O)O1 (configuration not stated)
EC50: 30 mg/L (≈ 62.7 µM)

O=C1CCCCCCCCCCC(NS(=O)(=O)c2ccccc2[N+](=O)[O-])CCCO1 (configuration not stated)
EC50: 22.3 mg/L (≈ 50.6 µM)

O=C1CCCCCCCCCCC(NS(=O)(=O)c2ccccc2Cl)CCCO1 (configuration not stated)
EC50: 25 mg/L (≈ 58.1 µM)

O=C1CCCCCCCCCCC(NS(=O)(=O)c2ccccc2)CCCO1 (configuration not stated)
EC50: 2.4 mg/L (≈ 6.07 µM)

CC1CCC(NS(C)(=O)=O)CCCCCCCCCCC(=O)O1 (configuration not stated)
EC50: 56.4 mg/L (≈ 162 µM)

CS(=O)(=O)NC1CCCCCCCCCCC(=O)NCCC1 (configuration not stated)
EC50: 45.1 mg/L (≈ 136 µM)

O=C1CCCCCCCCCCC(NS(=O)(=O)c2cc(Cl)ccc2Cl)CCCO1 (configuration not stated)
EC50: 28.4 mg/L (≈ 61.1 µM)

CC1CCC(NS(=O)(=O)Cc2ccccc2)CCCCCCCCCCC(=O)O1 (configuration not stated)
EC50: 28.2 mg/L (≈ 66.6 µM)

O=C1CCCCCCCCCCC(NS(=O)(=O)c2cccs2)CCCN1 (configuration not stated)
EC50: 18.3 mg/L (≈ 45.7 µM)

CC1CCC(NS(=O)(=O)c2cccs2)CCCCCCCCCCC(=O)O1 (configuration not stated)
EC50: 20.3 mg/L (≈ 48.8 µM)

O=C1CCCCCCCCCCC(NS(=O)(=O)c2ccccc2Cl)CCCN1 (configuration not stated)
EC50: 59.5 mg/L (≈ 139 µM)

CC1CCC(NS(=O)(=O)c2ccccc2[N+](=O)[O-])CCCCCCCCCCC(=O)O1 (configuration not stated)
EC50: 93.3 mg/L (≈ 205 µM)

O=C1CCCCCCCCCCC(NS(=O)(=O)c2cccc([N+](=O)[O-])c2)CCCN1 (configuration not stated)
EC50: 27.6 mg/L (≈ 62.8 µM)

O=C1CCCCCCCCCCCN1CCNS(=O)(=O)c1ccc(Cl)cc1
EC50: 18.7 mg/L (≈ 45.1 µM)

COC(=O)c1ccccc1S(=O)(=O)NC1CCCCCCCCCCC(=O)OCCC1 (configuration not stated)
EC50: 20.9 mg/L (≈ 46.1 µM)
